From PubChem BioAssay
Thrombin inh = blocks human thrombin protease activity. AID 1046. hit rate 0.26% among 220,000. P00734. alpha-thrombin, Boc-VPR-AMC fluorogenic substrate cleavage. inhibition, % at 5 µM;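 active = inhibition at or above 40%; inactive = inhibition below 40%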;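 also: 0% = enzyme with no compound and 100% = wells without enzyme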
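Material: human alpha-thrombin protein. Incubation: reaction at ambient temperature. Technique: fluorescence of released AMC, ex 355 nm, em 460 nm. Control set: no-compound enzyme wells and no-enzyme blanks. Also added: Boc-VPR-AMC substrate, 15 µM final. Buffer or medium: pH 7.5 Tris (50 mM) with NaCl 150 mM, Tween 20 0.05%.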
STAT3 activator = activators of IL-6 induced STAT3 signaling. U3A cells, IL-6 STAT3-luciferase reporter, luminescence; 100% = signal with IL-6 EC80 alone. activation (% of control), % at 5.6 µM. hit rate 0.91% among 190,000;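 active = activation above the screen-wide mean of compound activation plus 3 SD, cut at about 130% in these data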;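 also: 0% = background luminescence of wells with medium and substrate only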
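Test system: STAT3-luciferase reporter U3A cells; Detection: reporter luminescence signal; Times: 1 h compound pre-exposure, 6 h IL-6 stimulation, 37 °C; Benchmarks: IL-6-only high control; Also added: IL-6 stimulus at 33 ng/mL final.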
FXIIa inh = factor XIIa (human) inhibition | P00748 | purified FXIIa, Boc-QGR-AMC fluorogenic substrate, 2 h | inhibition, % at 5 µM | hit rate 0.3% among 220,000 | AID 800; in the data active = inhibition above about 40%;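 also: 0% = enzyme with no compound and 100% = blank without enzyme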
AHR act = human AHR activation; hit rate 2.5% among 320,000; AHR-responsive luciferase reporter cells, luminescence; P35869; activation, % at 5 µM; in the data active = activation above about 47%;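 also: 0% = vehicle wells and 100% = reference agonist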
KLK5 inh = inhibitors of human kallikrein 5 | Q9Y337 | hit rate 0.59% among 210,000 | AID 873 | inhibition, % at 5 µM | recombinant hK5, fluorogenic AMC substrate cleavage;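 active = inhibition of 40% or more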;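 also: 0% = enzyme controls without compound and 100% = no-enzyme blanks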
FXIa inh = blocks human coagulation factor XIa protease activity | P03951 | purified FXIa, Boc-Glu-Ala-Arg-AMC fluorogenic substrate | AID 798 | hit rate 0.14% among 220,000 | inhibition, % at 5 µM;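 active = inhibition of at least 40%; inactive = inhibition below 40%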;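 also: fluorescence of freed AMC excited at 355 nm; 0% = enzyme without compound and 100% = no enzyme blank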
Target sequence (P03951 19-387 limits assumed): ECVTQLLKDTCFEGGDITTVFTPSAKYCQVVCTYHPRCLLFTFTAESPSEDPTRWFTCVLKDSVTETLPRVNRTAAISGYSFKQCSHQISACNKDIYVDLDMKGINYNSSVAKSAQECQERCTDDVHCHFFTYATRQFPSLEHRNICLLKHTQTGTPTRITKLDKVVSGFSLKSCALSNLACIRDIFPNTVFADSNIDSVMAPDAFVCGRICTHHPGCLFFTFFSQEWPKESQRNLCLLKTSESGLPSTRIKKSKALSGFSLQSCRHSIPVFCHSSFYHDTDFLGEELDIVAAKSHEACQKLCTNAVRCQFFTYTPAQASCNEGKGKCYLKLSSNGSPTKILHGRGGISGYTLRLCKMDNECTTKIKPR
Target sequence (P03951 388-625 limits assumed): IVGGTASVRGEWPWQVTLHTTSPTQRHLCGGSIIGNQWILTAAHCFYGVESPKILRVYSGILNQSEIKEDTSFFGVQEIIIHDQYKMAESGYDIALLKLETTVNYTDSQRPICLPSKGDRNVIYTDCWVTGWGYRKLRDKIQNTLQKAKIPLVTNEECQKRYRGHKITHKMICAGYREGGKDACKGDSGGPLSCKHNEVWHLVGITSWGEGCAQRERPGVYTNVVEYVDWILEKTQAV
AHR act confirm = confirmation of human aryl hydrocarbon receptor activators. hit rate 87% among 2,300. human cells, AHR-responsive luciferase reporter, luminescence. activation, % at 9 µM. shares compounds with AHR act; in the data active = activation above about 49%;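 also: HepG2 hepatoma cells carrying a DRE-driven firefly luciferase reporter; 0% = vehicle wells and 100% = reference agonist wells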
PXR act counter = activates human PXR in AHR activator counter-screen. shares compounds with AHR act. cell-based PXR reporter, luciferase luminescence. activation, % at 11.6 µM. hit rate 88% among 2,300; in the data active = activation above about 11%;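 also: human hepatoma DPX-2 cells expressing full-length human PXR; 0% = DMSO and 100% = reference agonist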
* = called active by the depositor; . = not tested or not shown. In the library only some 3.5% were active in any assay of this set; here they are far more common.

SMILES	Thrombin inh	STAT3 activator	FXIIa inh	AHR act	KLK5 inh	FXIa inh	AHR act confirm	PXR act counter
CCOC(=O)CCC(=O)Nc1ccc([N+](=O)[O-])cc1C	-10	99	7	0	0	2	.	.
Cc1ccc(Nc2ccc(C(=O)NC3CCCCC3)cn2)cc1	5	.	13	9	3	3	.	.
Cc1ccc(C)c(OCC(=O)Nc2cc(NC(=O)COc3cc(C)ccc3C)cc(C(=O)O)c2)c1	.	.	.	1	.	.	.	.
CCN(CC)c1ccc(/C=N/NC(=O)CC(C)C)cc1	-9	114	6	29	2	2	.	.
Cc1ccc(C)c(Nc2nc(-c3cccnc3)cs2)c1	.	.	.	82*	.	.	90*	26*
CN1C(=O)/C(=C/c2ccccc2OCc2ccccc2)NC1=S	1	103	21	90*	-3	19	64*	30*
O=[N+]([O-])c1cccc2ccc(/C=C/c3ccc(C(F)(F)F)cc3)nc12	-6	127	4	82*	1	4	96*	15*
COc1ccc(N2C(=O)C3CCCN3C2c2ccccc2F)cc1 (stereo unspecified)	-1	92	7	-1	-7	5	.	.
Cc1ccc(NC(=O)C2OCCc3ccccc32)cc1 (stereo unspecified)	-3	98	1	118*	-2	16	104*	64*
Cc1ccccc1/C=c1\s/c(=C\C(=O)C(C)(C)C)[nH]c1=O	7	92	20	119*	1	10	76*	105*
CCC(CO)n1cnnc1-c1ccncc1 (stereo unspecified)	-6	99	-10	1	-1	-3	.	.
N#Cc1nc(-c2ccc(F)cc2)oc1NCCCn1ccnc1	-1	101	11	106*	2	2	97*	30*
O=C1c2ccccc2C(=O)N1c1ccc(Cl)cc1	6	106	24	88*	-10	0	62*	13*
CS(=O)(=O)N(CC(=O)N1CCCCCC1)c1ccc(Br)cc1	3	103	15	0	-24	-30	.	.
O=S(=O)(Cc1ccccc1)N1CCCc2ccccc21	-1	90	0	125*	-4	-3	114*	80*
CCNC(=O)CC1SC(=Nc2cccc3ccccc23)N(C)C1=O (stereo unspecified)	-1	101	11	6	-16	9	.	.
O=C(C1CCN(C2CCN(CC3CC=CCC3)CC2)CC1)N1CCOCC1 (stereo unspecified)	-7	105	7	2	0	-5	.	.
Cc1cccc(C)c1OCc1nc2ccccc2c(=O)n1/N=C/c1c[nH]c2ccccc12	-6	101	12	102*	-2	6	32	112*
CCOc1ccccc1NC(=O)CSc1nnc2ccc(-c3ccccn3)nn12	.	.	.	16	.	.	.	.
CCn1c(=S)sc2c(=O)n(CC(=O)Nc3ccc(C(C)=O)cc3)c(C)nc21	.	.	.	-2	.	.	.	.
Clc1ccc2nc(-c3ccc(Cl)nc3)[nH]c2c1	.	.	.	87*	.	.	138*	0
CCN1CCc2nc3ccccc3c(C(=O)Nc3ccc(F)cc3)c2C1	-11	.	0	94*	2	-12	63*	26*
COc1ccc(NC(=O)NCc2cccnc2)cc1	.	.	.	0	.	.	.	.
CC(C)(C)c1cc(C(F)(F)F)n2ncc(-c3ccccc3)c2n1	-3	102	8	5	-6	-1	.	.
CC(=O)Nc1ccc(NS(=O)(=O)c2cn(C)c(=O)n(C)c2=O)cc1	-2	105	19	2	-10	14	.	.
SMILES	Thrombin inh	STAT3 activator	FXIIa inh	AHR act	KLK5 inh	FXIa inh	AHR act confirm	PXR act counter
COc1cc(/C=N/NC(=S)NCc2ccccc2)ccc1OCC#N	-2	96	7	19	-11	4	.	.
O=C(NCCc1ccccc1Cl)C1CC(=O)N(C2CCCCC2)C1 (stereo unspecified)	.	.	.	-2	.	.	.	.
COC(=O)c1cccc(Nc2ncnc3ccc(C)cc23)c1	8	110	16	13	11	4	.	.
O=C(CNC(=O)c1ccccc1)N/N=C/c1cn[nH]c1-c1ccccc1	-8	101	-2	146*	-12	2	92*	20*
COc1ccc(NC(=S)Nc2ccccc2)cc1	4	.	12	1	3	5	.	.
COc1ccc(-c2[nH]ncc2/C=N\NS(=O)(=O)c2ccc(Cl)cc2)cc1	-3	101	5	33	-8	-7	.	.
C#CCn1c(O)c(N=NC(=O)CNC(=O)/C=C/c2ccccc2)c2ccccc21	.	.	.	91*	.	.	107*	52*
O=C(Nc1ccc(Nc2ccccc2)cc1)c1c(Cl)cccc1Cl	.	.	.	1	.	.	.	.
COCCCNC(=O)c1cccn2c(=O)c3cc4ccccc4cc3nc12	-20	90	-3	92*	3	32	147*	13*
Cc1cc(C(=O)N2CCN(c3cc(Cl)ccc3C)CC2)on1	.	.	.	-6	.	.	.	.
O=S(=O)(NCc1ccccc1)c1ccc(NC(=S)NCc2ccco2)cc1	.	.	.	2	.	.	.	.
CC(=O)Nc1nc(-c2ccccc2)nc(C)c1C(C)=O	9	87	-2	80*	5	-3	105*	24*
O=S(=O)(NNc1ncc(C(F)(F)F)cc1Cl)c1ccc(F)cc1F	.	.	.	114*	.	.	103*	.
CC(=O)Nc1cccc(-c2csc(Nc3ccccn3)n2)c1	-2	87	16	85*	16	3	74*	8
Nn1c(SCCOc2ccc(Cl)cc2)nnc1-c1cccnc1	26	108	27	91*	21	31	125*	22*
Cc1cc(C)n(-c2nc3c(c(=O)[nH]c(=O)n3C)n2CCc2ccccc2)n1	1	106	16	133*	-3	-1	84*	67*
CC(C)C(=O)Nc1ccc(Cl)cc1-c1nc2ccccc2[nH]c1=O	.	.	.	79*	.	.	76*	12*
O=C(CNC(=O)c1ccc2c(=O)n3c(nc2c1)CCC3)Nc1ccc(F)c(F)c1	.	.	.	0	.	.	.	.
CCn1cnc2cc(NCc3ccncc3)ccc21	1	99	18	19	-11	2	.	.
O=C(Nc1ccc2c(c1)OCO2)c1ccc(Cl)cc1Cl	.	.	.	8	.	.	.	.
